Source: ChEMBL document CHEMBL4316595, “Synthesis and structure-activity relationship studies of parthenolide derivatives as potential anti-triple negative breast cancer agents” (Eur J Med Chem, 2019)

Tested on: SUM-159-PT
Assay: Antiproliferative activity against human SUM159 cells measured after 72 hrs by MTT assay
Type: functional, cell-based
Conditions: not given
Method in brief: (§1)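 MTT antiproliferation assay on human breast cancer lines MDA-MB-231, SUM-159, MCF-7 and Bcap-37 and on mouse 4T1 breast cancer cells. IC50 values were taken from the MTT read-out. Adriamycin served as the positive control.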

SMILES | IC50
C=C1C(=O)O[C@H]2[C@H]1CC/C(COC(=O)/C=C/c1ccccc1OC)=C\CC[C@@]1(C)O[C@@H]21 | 0.35 µM
C=C1C(=O)O[C@H]2[C@H]1CC/C(COC(=O)/C=C/c1ccccc1C(F)(F)F)=C\CC[C@@]1(C)O[C@@H]21 | 0.85 µM
C=C1C(=O)O[C@H]2[C@H]1CC/C(COC(=O)/C=C/c1ccc(OC)cc1OC)=C\CC[C@@]1(C)O[C@@H]21 | 0.8 µM

Tested on: Bcap37
Assay: Antiproliferative activity against human Bcap37 cells measured after 72 hrs by MTT assay
Type: functional, cell-based
Conditions: Bcap37, 72 h
Method in brief: as §1

SMILES | IC50
C=C1C(=O)O[C@H]2[C@H]1CC/C(COC(=O)/C=C/c1ccccc1OC)=C\CC[C@@]1(C)O[C@@H]21 | 0.68 µM
C=C1C(=O)O[C@H]2[C@H]1CC/C(COC(=O)/C=C/c1ccccc1C(F)(F)F)=C\CC[C@@]1(C)O[C@@H]21 | 1.89 µM
C=C1C(=O)O[C@H]2[C@H]1CC/C(COC(=O)/C=C/c1ccc(OC)cc1OC)=C\CC[C@@]1(C)O[C@@H]21 | 1.15 µM

Tested on: MDA-MB-231
Assay: Antiproliferative activity against human MDA-MB-231 cells measured after 72 hrs by MTT assay
Type: functional, cell-based
Conditions: MDA-MB-231, 72 h
Method in brief: as §1

SMILES | IC50
C=C1C(=O)O[C@H]2[C@H]1CC/C(COC(=O)/C=C/c1ccc(OC)c(OC)c1OC)=C\CC[C@@]1(C)O[C@@H]21 | 1.77 µM
C=C1C(=O)O[C@H]2[C@H]1CC/C(COC(=O)/C(C#N)=C/c1cc(OC)ccc1OC)=C\CC[C@@]1(C)O[C@@H]21 | 2.35 µM
C=C1C(=O)O[C@H]2[C@H]1CC/C(COC(=O)/C=C/c1cccc(C)c1)=C\CC[C@@]1(C)O[C@@H]21 | 1.08 µM
C=C1C(=O)O[C@H]2[C@H]1CC/C(COC(=O)/C=C/c1ccco1)=C\CC[C@@]1(C)O[C@@H]21 | 2.25 µM
C=C1C(=O)O[C@H]2[C@H]1CC/C(COC(=O)/C=C/c1c(Br)cccc1Br)=C\CC[C@@]1(C)O[C@@H]21 | 1.5 µM
C=C1C(=O)O[C@H]2[C@H]1CC/C(CO)=C\CC[C@@]1(C)O[C@@H]21 | 5.59 µM
C=C1C(=O)O[C@H]2[C@H]1CC/C(COC(=O)/C=C/c1ccc(Br)cc1)=C\CC[C@@]1(C)O[C@@H]21 | 1.02 µM
C=C1C(=O)O[C@H]2[C@H]1CC/C(COC(=O)/C=C/c1ccccc1Cl)=C\CC[C@@]1(C)O[C@@H]21 | 1.42 µM
C=C1C(=O)O[C@H]2[C@H]1CC/C(COC(=O)/C=C/c1ccc(OC)c(OC)c1)=C\CC[C@@]1(C)O[C@@H]21 | 1.95 µM
C=C1C(=O)O[C@H]2[C@H]1CC/C(COC(=O)/C=C/c1ccc(Cl)cc1)=C\CC[C@@]1(C)O[C@@H]21 | 1.22 µM
C=C1C(=O)O[C@H]2[C@H]1CC/C(COC(=O)/C(=C/c1cc(OC)ccc1OC)c1ccc(F)cc1)=C\CC[C@@]1(C)O[C@@H]21 | 1.96 µM
C=C1C(=O)O[C@H]2[C@H]1CC/C(COC(=O)/C=C/c1ccc(O)cc1)=C\CC[C@@]1(C)O[C@@H]21 | 1.89 µM
C=C1C(=O)O[C@H]2[C@H]1CC/C(COC(=O)/C=C/c1cccnc1)=C\CC[C@@]1(C)O[C@@H]21 | 3.27 µM
C=C1C(=O)O[C@H]2[C@H]1CC/C(COC(=O)/C=C/c1ccc(OC)cc1)=C\CC[C@@]1(C)O[C@@H]21 | 1.73 µM
COC(=O)/C=C/c1cc(OC)ccc1OC | > 50 µM
C=C1C(=O)O[C@H]2[C@H]1CC/C(COC(=O)/C(=C/c1cc(OC)ccc1OC)CC)=C\CC[C@@]1(C)O[C@@H]21 | 2.25 µM
C=C1C(=O)O[C@H]2[C@H]1CC/C(COC(=O)/C=C/c1ccc(F)cc1)=C\CC[C@@]1(C)O[C@@H]21 | 1.32 µM
C=C1C(=O)O[C@H]2[C@H]1CC/C(COC(=O)/C=C/c1ccc(C#N)cc1)=C\CC[C@@]1(C)O[C@@H]21 | 1.8 µM
C=C1C(=O)O[C@H]2[C@H]1CC/C(COC(=O)c1c(OC)cccc1OC)=C\CC[C@@]1(C)O[C@@H]21 | 3.55 µM
C=C1C(=O)O[C@H]2[C@H]1CC/C(COC(=O)/C=C/c1ccc(OCC)cc1)=C\CC[C@@]1(C)O[C@@H]21 | 1.58 µM
C=C1C(=O)O[C@H]2[C@H]1CC/C(COC(=O)/C(=C/c1cc(OC)ccc1OC)c1ccc(Br)cc1)=C\CC[C@@]1(C)O[C@@H]21 | 2.01 µM

SMILES | IC50
C=C1C(=O)O[C@H]2[C@H]1CC/C(COC(=O)/C=C/c1ccc3c(c1)OCO3)=C\CC[C@@]1(C)O[C@@H]21 | 1.8 µM
C=C1C(=O)O[C@H]2[C@H]1CC/C(COC(=O)/C=C/c1ccc(OC(C)=O)cc1)=C\CC[C@@]1(C)O[C@@H]21 | 1.15 µM
C=C1C(=O)O[C@H]2[C@H]1CC/C(COC(=O)/C=C/c1cc(OC)c(OC)cc1OC)=C\CC[C@@]1(C)O[C@@H]21 | 1.02 µM
C=C1C(=O)O[C@H]2[C@H]1CC/C(COC(=O)/C=C/c1cccc(F)c1)=C\CC[C@@]1(C)O[C@@H]21 | 1.73 µM
C=C1C(=O)O[C@H]2[C@H]1CC/C(COC(=O)/C=C/c1c(F)cccc1F)=C\CC[C@@]1(C)O[C@@H]21 | 1.59 µM
C=C1C(=O)O[C@H]2[C@H]1CC/C(COC(=O)/C=C/c1c(OC)cc(OC)cc1OC)=C\CC[C@@]1(C)O[C@@H]21 | 1.09 µM
C=C1C(=O)O[C@H]2[C@H]1CC/C(COC(=O)/C=C/c1ccccc1OC)=C\CC[C@@]1(C)O[C@@H]21 | 0.46 µM
C=C1C(=O)O[C@H]2[C@H]1CC/C(COC(=O)/C=C/c1ccccc1C(F)(F)F)=C\CC[C@@]1(C)O[C@@H]21 | 0.74 µM
C=C1C(=O)O[C@H]2[C@H]1CC/C(COC(=O)/C=C/c1ccc([N+](=O)[O-])cc1)=C\CC[C@@]1(C)O[C@@H]21 | 1.93 µM
C=C1C(=O)O[C@H]2[C@H]1CC/C(COC(=O)/C(=C/c1cc(OC)ccc1OC)CCC)=C\CC[C@@]1(C)O[C@@H]21 | 7.53 µM
C=C1C(=O)O[C@H]2[C@H]1CC/C(COC(=O)/C=C/c1ccc(C(F)(F)F)cc1)=C\CC[C@@]1(C)O[C@@H]21 | 2.52 µM
C=C1C(=O)O[C@H]2[C@H]1CC/C(COC(=O)/C=C/c1ccc(C)cc1)=C\CC[C@@]1(C)O[C@@H]21 | 2.27 µM
COc1cccc(OC)c1/C=C/C(=O)OC/C1=C/CC[C@@]2(C)O[C@H]2[C@H]2OC(=O)[C@@H](C)[C@@H]2CC1 | 7.6 µM
C=C1C(=O)O[C@H]2[C@H]1CC/C(COC(=O)/C(=C/c1cc(OC)ccc1OC)c1ccc(OCC)cc1)=C\CC[C@@]1(C)O[C@@H]21 | 1.87 µM
C=C1C(=O)O[C@H]2[C@H]1CC/C(COC(=O)/C(=C/c1cc(OC)ccc1OC)c1ccc(Cl)cc1)=C\CC[C@@]1(C)O[C@@H]21 | 2.02 µM
C=C1C(=O)O[C@H]2[C@H]1CC/C(COC(=O)/C=C/c1ccc(C(C)C)cc1)=C\CC[C@@]1(C)O[C@@H]21 | 1.33 µM
C=C1C(=O)O[C@H]2[C@H]1CC/C(COC(=O)/C=C/c1c(Cl)cccc1Cl)=C\CC[C@@]1(C)O[C@@H]21 | 1.59 µM
C=C1C(=O)O[C@H]2[C@H]1CC/C(COC(=O)CCc1cc(OC)ccc1OC)=C\CC[C@@]1(C)O[C@@H]21 | 1.88 µM
COC(=O)/C=C/c1c(OC)cccc1OC | > 20 µM
C=C1C(=O)O[C@H]2[C@H]1CC/C(COC(=O)/C=C/c1cccc(OC)c1)=C\CC[C@@]1(C)O[C@@H]21 | 1.84 µM
C=C1C(=O)O[C@H]2[C@H]1CC/C(COC(=O)/C=C/c1ccc(OC)cc1OC)=C\CC[C@@]1(C)O[C@@H]21 | 0.55 µM

SMILES | IC50
C=C1C(=O)O[C@H]2[C@H]1CC/C(COC(=O)/C=C/c1ccc(O)c(OC)c1)=C\CC[C@@]1(C)O[C@@H]21 | 2.01 µM
C=C1C(=O)O[C@H]2[C@H]1CC/C(COC(=O)/C=C/c1ccc3ccccc3c1)=C\CC[C@@]1(C)O[C@@H]21 | 1.48 µM
C=C1C(=O)O[C@H]2[C@H]1CC/C(COC(=O)/C(=C/c1cc(OC)ccc1OC)c1ccc(C(F)(F)F)cc1)=C\CC[C@@]1(C)O[C@@H]21 | 1.98 µM
C=C1C(=O)O[C@H]2[C@H]1CC/C(COC(=O)/C=C/c1ccccc1Br)=C\CC[C@@]1(C)O[C@@H]21 | 1.33 µM
C=C1C(=O)O[C@H]2[C@H]1CC/C(COC(=O)/C=C/c1ccncc1)=C\CC[C@@]1(C)O[C@@H]21 | 2.79 µM
C=C1C(=O)O[C@H]2[C@H]1CC/C(COC(=O)/C=C/c1ccccc1F)=C\CC[C@@]1(C)O[C@@H]21 | 1.8 µM
C=C1C(=O)O[C@H]2[C@H]1CC/C(COC(=O)/C=C/c1cc(OC)cc(OC)c1)=C\CC[C@@]1(C)O[C@@H]21 | 2.02 µM
C=C1C(=O)O[C@H]2[C@H]1CC/C(COC(=O)/C=C/c1cccc(Br)c1)=C\CC[C@@]1(C)O[C@@H]21 | 1.64 µM
C=C1C(=O)O[C@H]2[C@H]1CC/C(COC(=O)/C(=C/c1cc(OC)ccc1OC)c1ccc(SC)cc1)=C\CC[C@@]1(C)O[C@@H]21 | 1.87 µM
C=C1C(=O)O[C@H]2[C@H]1CC/C(COC(=O)/C(=C/c1cc(OC)ccc1OC)c1ccc(OC)cc1)=C\CC[C@@]1(C)O[C@@H]21 | 2.51 µM
C=C1C(=O)O[C@H]2[C@H]1CC/C(COC(=O)/C=C/c1cccc(OC)c1OC)=C\CC[C@@]1(C)O[C@@H]21 | 1.74 µM
C=C1C(=O)O[C@H]2[C@H]1CC/C(COC(=O)/C(=C/c1cc(OC)ccc1OC)c1ccccc1)=C\CC[C@@]1(C)O[C@@H]21 | 2.01 µM
C=C1C(=O)O[C@H]2[C@H]1CC/C(COC(=O)/C=C/c1ccccn1)=C\CC[C@@]1(C)O[C@@H]21 | 2.29 µM
C=C1C(=O)O[C@H]2[C@H]1CC/C(COC(=O)/C(C)=C/c1cc(OC)ccc1OC)=C\CC[C@@]1(C)O[C@@H]21 | 1.76 µM
COc1ccc(OC)c(/C=C/C(=O)OC/C2=C/CC[C@@]3(C)O[C@H]3[C@H]3OC(=O)[C@@H](C)[C@@H]3CC2)c1 | 6.8 µM
C=C1C(=O)O[C@H]2[C@H]1CC/C(COC(=O)/C(=C/c1cc(OC)ccc1OC)c1ccc(C)cc1)=C\CC[C@@]1(C)O[C@@H]21 | 2.95 µM
C=C1C(=O)O[C@H]2[C@H]1CC/C(COC(=O)/C=C/c1cccs1)=C\CC[C@@]1(C)O[C@@H]21 | 1.8 µM
C=C1C(=O)O[C@H]2[C@H]1CC/C(COC(=O)/C=C/c1cccc(Cl)c1)=C\CC[C@@]1(C)O[C@@H]21 | 1.78 µM
C=C1C(=O)O[C@H]2[C@H]1CC/C(COC(=O)CCc1c(OC)cccc1OC)=C\CC[C@@]1(C)O[C@@H]21 | 2.3 µM
C=C1C(=O)O[C@H]2[C@H]1CC/C(COC(=O)/C=C/c1ccccc1C)=C\CC[C@@]1(C)O[C@@H]21 | 1.79 µM

Tested on: 4T1
Assay: Antiproliferative activity against mouse 4T1 cells measured after 72 hrs by MTT assay
Type: functional, cell-based
Conditions: 4T1, 72 h
Method in brief: as §1

SMILES | IC50
C=C1C(=O)O[C@H]2[C@H]1CC/C(COC(=O)/C=C/c1ccccc1OC)=C\CC[C@@]1(C)O[C@@H]21 | 0.52 µM
C=C1C(=O)O[C@H]2[C@H]1CC/C(COC(=O)/C=C/c1ccccc1C(F)(F)F)=C\CC[C@@]1(C)O[C@@H]21 | 1.16 µM
C=C1C(=O)O[C@H]2[C@H]1CC/C(COC(=O)/C=C/c1ccc(OC)cc1OC)=C\CC[C@@]1(C)O[C@@H]21 | 1.41 µM

Tested on: MCF7
Assay: Antiproliferative activity against human MCF7 cells measured after 72 hrs by MTT assay
Type: functional, cell-based
Conditions: MCF7, 72 h
Method in brief: as §1

SMILES | IC50
C=C1C(=O)O[C@H]2[C@H]1CC/C(COC(=O)/C=C/c1ccccc1OC)=C\CC[C@@]1(C)O[C@@H]21 | 0.42 µM
C=C1C(=O)O[C@H]2[C@H]1CC/C(COC(=O)/C=C/c1ccccc1C(F)(F)F)=C\CC[C@@]1(C)O[C@@H]21 | 2.01 µM
C=C1C(=O)O[C@H]2[C@H]1CC/C(COC(=O)/C=C/c1ccc(OC)cc1OC)=C\CC[C@@]1(C)O[C@@H]21 | 0.89 µM
